Here are results for six compounds from ChEMBL document CHEMBL1136025, “Inhibition of ADP-triggered blood platelet aggregation by diadenosine polyphosphate analogues” (Bioorg Med Chem Lett, 2002).

The species entered for this experiment is Homo sapiens. The experiment in a line: The inhibitory concentration for the inhibition of ADP-Triggered Blood Platelet Aggregation. Type of experiment: functional. Summed up:
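Human citrated PRP from unmedicated healthy donors (200g, 10 min, rt spin); PPP from 1000g, 20 min. Serial dilutions in phosphate buffer pH 7.4 preincubated with PRP 30 min at rt, then ADP added. Aggregation followed 10 min at 37 °C, absorbance 595 nm every 30 s with shaking; buffer and PPP-only controls; AMP as positive control.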

As for `Nc1ncnc2c1ncn2[C@@H]1O[C@H](COP(O)(=S)OCP(=O)(O)COP(O)(=S)OC[C@H]2O[C@@H](n3cnc4c(N)ncnc43)[C@H](O)[C@@H]2O)[C@@H](O)[C@H]1O` (stereo partly specified), the IC50 turned out to be 40 µM. The compound `Nc1ncnc2c1ncn2[C@@H]1O[C@H](COP(=S)(S)OCP(=O)(O)COP(=S)(S)OC[C@H]2O[C@@H](n3cnc4c(N)ncnc43)[C@H](O)[C@@H]2O)[C@@H](O)[C@H]1O` (stereo partly specified) displayed an IC50 of 10 µM. Under `Nc1ncnc2c1ncn2[C@@H]1O[C@H](COP(O)(=S)OC(C(=O)O)C(OP(O)(=S)OC[C@H]2O[C@@H](n3cnc4c(N)ncnc43)[C@H](O)[C@@H]2O)C(=O)O)[C@@H](O)[C@H]1O` (stereo partly specified) stands 75 µM.

For `Nc1ncnc2c1ncn2[C@@H]1O[C@H](COP(O)(=S)OCC(OP(O)(O)=S)OP(O)(=S)OC[C@H]2O[C@@H](n3cnc4c(N)ncnc43)[C@H](O)[C@@H]2O)[C@@H](O)[C@H]1O` (stereo partly specified), the IC50 is above 160 µM. In the case of `Nc1ncnc2c1ncn2[C@@H]1O[C@H](COP(=O)(O)OCP(=O)(O)COP(=O)(O)OC[C@H]2O[C@@H](n3cnc4c(N)ncnc43)[C@H](O)[C@@H]2O)[C@@H](O)[C@H]1O`, the IC50 came to 80 µM. Then `Nc1ncnc2c1ncn2[C@@H]1O[C@H](COP(O)(=S)OCP(=O)(O)COP(O)(O)=S)[C@@H](O)[C@H]1O` (stereo partly specified), with 13 µM.
